In ChEMBL document CHEMBL5149989, “Interplay among Conformation, Intramolecular Hydrogen Bonds, and Chameleonicity in the Membrane Permeability and Cyclophilin A Binding of Macrocyclic Peptide Cyclosporin O Derivatives” (J Med Chem, 2021):
Non-standard residues stand in square brackets, D forms with d. Residues, ends and D or L forms follow the SMILES beside them. NMeL = CN[C@@H](CC(C)C)C(=O)O; NMeV = CN[C@H](C(=O)O)C(C)C; Nva = CCC[C@H](N)C(=O)O; Sar = CNCC(=O)O

Tests used:
[1] = Permeability across apical to basal side in human Caco-2 cells assessed as drug recovery measured at 0.5 to 2 hrs by LC-MS analysis relative to control; type: ADME, cell-based; settings: time 0.5-2 hrs, read-out: Drug recovery
[2] = Permeability across apical to basal side in human Caco-2 cells assessed as drug recovery preincubated with verapamil for 30 mins followed by compound addition measured at 0.5 to 2 hrs by LC-MS analysis relative to control; type: ADME, cell-based; settings: for recovery: Caco-2, with verapamil (concentration not stated), time 1-2.5 hrs, read-out: Drug recovery
[3] = Permeability across basal to apical side in human Caco-2 cells assessed as drug recovery measured at 0.5 to 2 hrs by LC-MS analysis relative to control; type: ADME, cell-based; settings: time 0.5-2 hrs, read-out: Drug recovery
[4] = biological target: Peptidyl-prolyl cis-trans isomerase A (Homo sapiens, UniProt P62937); experiment: Binding affinity to CypA (unknown origin) assessed as inhibition constant by isomer specific proteolysis assay
Chain of Peptidyl-prolyl cis-trans isomerase A (P62937 whole entry): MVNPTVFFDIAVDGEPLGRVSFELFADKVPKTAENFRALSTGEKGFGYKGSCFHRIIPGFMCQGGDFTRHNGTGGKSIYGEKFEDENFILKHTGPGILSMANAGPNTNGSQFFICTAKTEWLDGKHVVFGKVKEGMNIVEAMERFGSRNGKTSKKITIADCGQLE

[5] = Effective permeability in PBS buffer assessed as mass retention measured after 18 hrs by PAMPA based LC-MS analysis; type: ADME
[6] = Permeability in PBS buffer measured after 18 hrs by PAMPA based LC-MS analysis; type: ADME; settings: read-out: permeability
[7] = Permeability across apical to basal side in human Caco-2 cells preincubated with verapamil for 30 mins followed by compound addition measured at 0.5 to 2 hrs by LC-MS analysis; type: ADME, cell-based; settings: Caco-2, with verapamil (concentration not stated), time 0.5-2 hrs, read-out: permeability
[8] = Permeability across apical to basal side in human Caco-2 cells measured at 0.5 to 2 hrs by LC-MS analysis; type: ADME, cell-based; settings: time 0.5-2 hrs; for Papp A→B: read-out: permeability
[9] = Permeability across basal to apical side in human Caco-2 cells measured at 0.5 to 2 hrs by LC-MS analysis; type: ADME, cell-based; settings: time 0.5-2 hrs, read-out: permeability
[10] = AUCinfinity in ICR mouse at 5 mg/kg, iv measured after 0.08 to 24 hrs by LC-MS/MS analysis; settings: in vivo
[11] = Apparent volume of distribution in ICR mouse at 20 mg/kg, po measured after 0.25 to 24 hrs by LC-MS/MS analysis; type: ADME, organism-based; settings: in vivo, time 0.25-24 hrs
[12] = Half life in ICR mouse at 5 mg/kg, iv measured after 0.08 to 24 hrs by LC-MS/MS analysis; settings: in vivo
[13] = Half life in ICR mouse at 20 mg/kg, po measured after 0.25 to 24 hrs by LC-MS/MS analysis; type: ADME, organism-based; settings: in vivo, time 0.25-24 hrs
[14] = Tmax in ICR mouse at 20 mg/kg, po measured after 0.25 to 24 hrs by LC-MS/MS analysis; type: ADME, organism-based; settings: in vivo, time 0.25-24 hrs
[15] = Oral bioavailability in ICR mouse at 20 mg/kg measured after 0.25 to 24 hrs by LC-MS/MS analysis; type: ADME, organism-based; settings: in vivo, time 0.25-24 hrs
Procedure, shortened: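 Male ICR mice received 5 mg/kg iv via tail vein or 20 mg/kg po by gavage. Plasma was sampled serially up to 24 h via the saphenous vein, acetonitrile-precipitated and quantified by LC-MS/MS. F was derived from the po and iv AUC∞ values.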

[16] = Clearance in ICR mouse at 20 mg/kg, po measured after 0.25 to 24 hrs by LC-MS/MS analysis; type: ADME, organism-based; settings: in vivo, time 0.25-24 hrs
Procedure, shortened: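 Male ICR mice (9 weeks, 33−37 g) given 20 mg/kg (10 mL/kg) by oral gavage. Plasma obtained by centrifugation at 4 °C, protein-precipitated with 4 volumes acetonitrile, and analysed by LC-MS/MS.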

[17] = AUCinfinity in ICR mouse at 20 mg/kg, po measured after 0.25 to 24 hrs by LC-MS/MS analysis; type: ADME, organism-based; design: dose 20 mg/kg, time upper 24 hrs, time lower 0.25 hrs, route po; settings: in vivo
[18] = Potency index, ratio of cyclosporin A BPR to test compound BPR for drug level in ICR mouse at 1 uM; type: ADME; settings: in vivo
[19] = Volume of distribution at steady state in ICR mouse at 5 mg/kg, iv measured after 0.08 to 24 hrs by LC-MS/MS analysis; settings: in vivo, read-out: Vdss
[20] = Ratio of drug level in brain to plasma in ICR mouse plasma at 1 uM preincubated for 10 mins followed by compound addition measured after 60 mins by LC-MS/MS analysis; type: ADME, cell-free; settings: read-out: BPR
[21] = Cmax in ICR mouse at 20 mg/kg, po measured after 0.25 to 24 hrs by LC-MS/MS analysis; type: ADME, organism-based; design: time upper 24 hrs, time lower 0.25 hrs, dose 20 mg/kg, route po; settings: in vivo

| SMILES | recovery [1] [%] | recovery [2] [%] | recovery [3] [%] | Ki [4] [µM] | Activity [5] [%] | Papp at 18 h [6] [×10⁻⁶ cm/s] | Papp A→B [7] [×10⁻⁶ cm/s] | Papp A→B [8] [×10⁻⁶ cm/s] | Papp B→A [9] [×10⁻⁶ cm/s] | further results |
| --- | --- | --- | --- | --- | --- | --- | --- | --- | --- | --- |
| CC(C)NCC(O)COc1ccc(CC(N)=O)cc1 (configuration not stated) [ATENOLOL] | 88 | 78 | 85 | – | – | – | – | – | – | – |
| CCC[C@@H]1NC(=O)[C@H](CC(C)C)N(C)C(=O)[C@H](C(C)C)N(C)C(=O)[C@H](CC(C)C)N(C)C(=O)[C@H](CC(C)C)N(C)C(=O)[C@@H](C)NC(=O)[C@H](CCC(N)=O)NC(=O)[C@H](CC(C)C)N(C)C(=O)[C@H](C(C)C)NC(=O)[C@H](CC(C)C)N(C)C(=O)CN(C)C1=O | 76 | 112 | 88 | 3 | 60 | < 0.004 | 0.07 | 0.05 | 5.17 | – |
| CCC[C@@H]1NC(=O)[C@H](CC(C)C)N(C)C(=O)[C@H](CC(C)C)N(C)C(=O)[C@H](CC(C)C)N(C)C(=O)[C@H](CC(C)C)N(C)C(=O)[C@@H](C)NC(=O)[C@H](CCC(N)=O)NC(=O)[C@H](CC(C)C)N(C)C(=O)[C@H](C(C)C)NC(=O)[C@H](CC(C)C)N(C)C(=O)CN(C)C1=O (cyclo([NMeL][NMeL][NMeL][NMeL][Nva][Sar][NMeL]V[NMeL]Q[dA])) | 89 | 110 | 87 | > 20 | 75 | < 0.009 | 0.18 | 0.12 | 8.6 | – |
| CCC[C@@H]1NC(=O)[C@H](CC(C)C)N(C)C(=O)[C@H](CC(C)C)N(C)C(=O)[C@H](CC(C)C)N(C)C(=O)[C@H](CC(C)C)N(C)C(=O)[C@@H](C)NC(=O)[C@H](C)NC(=O)[C@H](CC(C)C)N(C)C(=O)[C@H](C(C)C)NC(=O)[C@H](CC(C)C)N(C)C(=O)CN(C)C1=O | 66 | 107 | 65 | > 20 | 74 | 0.06 | 0.34 | 0.07 | 0.61 | – |
| CC(C)NCC(O)COc1cccc2ccccc12 (configuration not stated) [PROPRANOLOL] | – | – | – | – | – | – | – | 20 | – | – |
| CCC[C@@H]1NC(=O)[C@H](CC(C)C)N(C)C(=O)[C@H](C(C)C)N(C)C(=O)[C@H](CC(C)C)N(C)C(=O)[C@H](CC(C)C)N(C)C(=O)[C@@H](C)NC(=O)[C@H](C)NC(=O)[C@H](CC(C)C)N(C)C(=O)[C@H](C(C)C)NC(=O)[C@H](CC(C)C)N(C)C(=O)CN(C)C1=O (cyclo(A[dA][NMeL][NMeL][NMeV][NMeL][Nva][Sar][NMeL]V[NMeL])) | 82 | – | 82 | 2.3 | 84 | 0.29 | 0.69 | – | 2.88 | AUC [10]: 8500 ng·h/mL; Vz [11]: 22.2 L/kg; half-life [12]: 4.8 h; half-life [13]: 3.1 h; Drug recovery ([2]; caco-2, time 1-2.5 hrs): 123%; Tmax [14]: 0.8 h; F [15]: 12%; CL/F [16]: 82 mL/min/kg; permeability [8]: 0.29 10^-6 cm/s; AUC [17]: 4080 ng·h/mL; Ratio [18]: 5; Vd [19]: 4 L/kg; Kp at 1 h, 1 µM [20]: 0.62; Cmax [21]: 1600 ng/mL |
